In article PMC12334575 (Nature Communications, 2025):

Key:
Format in all cases: cell-based, Candida auris
[1] = tested on: C. auris CBS 10913; test: High-throughput screening of crude extracts and PFL fractions; settings: identified in active fractions of WAC11175, result in words
Outline: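 Primary screen: C. auris CBS 10913 colonies grown on YPD agar at 30 °C for 48 h, then suspended in RPMI 1640. 1 µL crude extract or fraction added to 49 µL culture in 384-well format, in duplicate. […] OD530 read after 48 h; hits defined as ≥75% growth inhibition versus untreated. For follow-up, producer strains were regrown on Bennett's agar at 30 °C for 7 days, extracts fractionated on C18, and DMSO-dissolved fractions retested in broth microdilution.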

[2] = tested on: C. auris CBS12775; test: Checkerboard assay coniotin A with caspofungin; settings: refractory C. auris, checkerboard (Fig. 4a)
[3] = tested on: C. auris CBS10913; test: Intracellular drug accumulation assay; settings: C. auris CBS10913, 20 µM, 10 min, 30 °C, PBS, silicone oil centrifugation, LC-MS
Outline: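 Yeast subcultured in SDB at 30 °C with shaking to mid-log (OD530 ≈ 0.6), washed twice in PBS and resuspended in PBS. Equilibrated 5 min at 30 °C, then test compound added to 20 µM final for 10 min. Cells spun at 13,000×g through pre-cooled silicone oil; intracellular compound quantified by LC-MS. Biological triplicates.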

| Compound | Activity against C. auris [1] | MIC of caspofungin in the presence of coniotin A [2] | Intracellular accumulation [3] |
| --- | --- | --- | --- |
| enniatin B1 | significant activity |  |  |
| enniatin A1 | significant activity |  |  |
| CC[C@H](C)C[C@H](C)CCCCCCCCC(=O)N[C@H]1C[C@@H](O)[C@@H](NCCN)NC(=O)[C@@H]2[C@@H](O)CCN2C(=O)[C@H]([C@H](O)CCN)NC(=O)[C@H]([C@H](O)[C@@H](O)c2ccc(O)cc2)NC(=O)[C@@H]2C[C@@H](O)CN2C(=O)[C@H]([C@@H](C)O)NC1=O [Caspofungin] |  | 2 µg/mL | measurable accumulation |
